Test results reported in ChEMBL document CHEMBL1123757, “Selective thromboxane synthetase inhibitors and antihypertensive agents. New derivatives of 4-hydrazino-5H-pyridazino[4,5-b]indole, 4-hydrazinopyridazino[4,5-a]indole, and related compounds” (J Med Chem, 1987).

Legend:
[1] = Effect on PGI-2 release from rat aortic tissue at a final concentration of 10e -4 for an incubation time of 35 minutes; assay type: functional
In short: (§1)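 Female Wistar rats (200–220 g) received heparin 200 IU/kg ip and were killed 10 min later. Aortic pieces of about 25 mm² were washed in ice-cold oxygenated Krebs–Henseleit buffer, then incubated in 1 mL buffer at 37 °C. Compound at 10^-4 M final was added 10 min before tissue transfer. PGI2 release was read as antiaggregatory activity of the incubate on ADP (2×10^-6 M)-induced human PRP aggregation and by 6-keto-PGF1α RIA. n = 4.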

Cavia porcellus [2] = assay: Ex vivo inhibition of platelet aggregation induced by AA at 100 mg/kg; assay type: functional
In short: (§2)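 Fasted male or female guinea pigs (250–300 g, five per group) dosed orally in normal saline or saline with 0.2% (carboxymethyl)cellulose/1.0% Tween 80; controls given vehicle. Under ether, cardiac blood collected into 3.8% citrate. PRP adjusted to […] and aggregation induced by ADP (second wave) or AA, read by absorbance aggregometry. PGE2 and TXB2 measured by RIA.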

Cavia porcellus [3] = assay: Effect on thromboxane synthetase activity (ex vivo) at 100 mg/kg expressed as percent increase in TXB2; assay type: functional; in short: as §2
Rattus norvegicus [4] = assay: Antihypertensive activity in spontaneously hypertensive rats (SHR) measured by percentage fall in cardiac rhythm (CR) at 25 mg/kg administered intraperitoneally at 5 h; assay type: functional, Heart; details: route intraperitoneal
In short: (§3)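 Conscious SHR (Okamoto strain), 8 weeks old, male and female, 300–350 g, systolic BP ≥190 mmHg, CR 400–650 beats/min. Given ip or po at 2.5 mL/kg in normal saline or saline with 0.2% (carboxymethyl)cellulose and 1.0% Tween 80. Tail AP and CR recorded by mechanical transduction at 1, 3, 5 and 24 h, five animals per dose. Effect expressed as % fall versus control.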

Rattus norvegicus [5] = assay: Antihypertensive activity in spontaneously hypertensive rats (SHR) measured by percentage fall in arterial pressure (AP) at a dose of 25 mg/kg administered perorally at 1 h; assay type: functional, Artery; details: route oral
In short: (§4)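 Oral dosing at 2.5 mL/kg to unanesthetized male and female Okamoto-strain SHR (8 weeks old, 300–350 g, systolic pressure ≥190 mmHg, heart rate 400–650 beats/min), five per dose. Vehicle was normal saline or saline with 0.2% (carboxymethyl)cellulose and 1.0% Tween 80. AP measured on the tail by mechanical transduction at set times; expressed as percentage fall from control.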

Rattus norvegicus [6] = assay: Antihypertensive activity in spontaneously hypertensive rats (SHR) measured by percentage fall in arterial pressure (AP) at 25 mg/kg administered perorally at 24 h; assay type: functional, Artery; details: route oral; in short: as §4
[7] = Effect on PGI-2 release from rat aortic tissue at a final concentration of 10e -4 for an incubation time of 10 minutes; assay type: functional; in short: as §1
Rattus norvegicus [8] = assay: Percent increase in cardiac rhythm, directly measured on carotid (iv on the jugular vein) of spontaneously hypertensive rats at 1 mg/kg after 60 minutes; assay type: functional, Heart
In short: (§5)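 Anesthetized (sodium pentobarbital, 70 mg/kg) male and female Okamoto SHR, 8 weeks old, 300–350 g. Given iv into the jugular vein in normal saline. Arterial pressure and cardiac rhythm are recorded directly from the carotid by polygraph at set times after dosing. Each is expressed as percent change from the pre-dose control value.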

Rattus norvegicus [9] = assay: Antihypertensive activity in spontaneously hypertensive rats (SHR) measured by percentage fall in arterial pressure (AP) at 25 mg/kg administered intraperitoneally at 1 h; assay type: functional, Artery; details: route intraperitoneal
In short: (§6)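 Unanesthetized Okamoto-strain SHR, male and female, 8 weeks old, 300–350 g, systolic pressure ≥190 mmHg, heart rate 400–650 beats/min; five animals per dose. Given ip at 2.5 mL/kg, dissolved or suspended in normal saline or saline with 0.2% (carboxymethyl)cellulose and 1.0% Tween 80. Tail AP and CR recorded by mechanical transduction at set times; reported as percentage fall from control.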

Rattus norvegicus [10] = assay: Percent fall in systolic blood pressure, directly measured on carotid (iv on the jugular vein) of spontaneously hypertensive rats at 1 mg/kg after 240 minutes; assay type: functional, Artery; in short: as §5
Rattus norvegicus [11] = assay: Antihypertensive activity in spontaneously hypertensive rats (SHR) measured by percentage fall in cardiac rhythm (CR) at 25 mg/kg administered intraperitoneally at 24 h; assay type: functional, Heart; details: route intraperitoneal; in short: as §6
Rattus norvegicus [12] = assay: Antihypertensive activity in spontaneously hypertensive rats (SHR) measured by percentage fall in cardiac rhythm (CR) at 1 mg/kg administered intraperitoneally at 1 h; assay type: functional, Heart; details: route intraperitoneal; in short: as §6
Rattus norvegicus [13] = assay: Antihypertensive activity in spontaneously hypertensive rats (SHR) measured by percentage fall in cardiac rhythm (CR) at 5 mg/kg administered intraperitoneally at 1 h; assay type: functional, Heart; details: route intraperitoneal; in short: as §3
Rattus norvegicus [14] = assay: Antihypertensive activity in spontaneously hypertensive rats (SHR) measured by percentage fall in cardiac rhythm (CR) at 5 mg/kg administered intraperitoneally at 5 h; assay type: functional, Heart; details: route intraperitoneal; in short: as §3
Rattus norvegicus [15] = assay: Antihypertensive activity in spontaneously hypertensive rats (SHR) measured by percentage fall in arterial pressure (AP) at 5 mg/kg administered intraperitoneally at 24 h; assay type: functional, Artery; details: route intraperitoneal; in short: as §6
Rattus norvegicus [16] = assay: Antihypertensive activity in spontaneously hypertensive rats (SHR) measured by percentage fall in arterial pressure (AP) at 1 mg/kg administered intraperitoneally at 1 h; assay type: functional, Artery; details: route intraperitoneal; in short: as §6
Rattus norvegicus [17] = assay: Antihypertensive activity in spontaneously hypertensive rats (SHR) measured by percentage fall in arterial pressure (AP) at 25 mg/kg administered intraperitoneally at 5 h; assay type: functional, Artery; details: route intraperitoneal; in short: as §6
Rattus norvegicus [18] = assay: Percent fall in systolic blood pressure, directly measured on carotid (iv on the jugular vein) of spontaneously hypertensive rats at 1 mg/kg after 5 minutes; assay type: functional, Artery; in short: as §5
Rattus norvegicus [19] = assay: Antihypertensive activity in spontaneously hypertensive rats (SHR) measured by percentage fall in arterial pressure (AP) at 5 mg/kg administered intraperitoneally at 5 h; assay type: functional, Artery; details: route intraperitoneal; in short: as §6
Rattus norvegicus [20] = assay: Antihypertensive activity in spontaneously hypertensive rats (SHR) measured by percentage fall in arterial pressure (AP) at 25 mg/kg administered intraperitoneally at 24 h; assay type: functional, Artery; details: route intraperitoneal; in short: as §6
Rattus norvegicus [21] = assay: Percent fall in systolic blood pressure, directly measured on carotid (iv on the jugular vein) of spontaneously hypertensive rats at 1 mg/kg after 120 minutes; assay type: functional, Artery; in short: as §5
Rattus norvegicus [22] = assay: Antihypertensive activity in spontaneously hypertensive rats (SHR) measured by percentage fall in cardiac rhythm (CR) at 1 mg/kg administered intraperitoneally at 3 h; assay type: functional, Heart; details: route intraperitoneal; in short: as §6
Rattus norvegicus [23] = assay: Antihypertensive activity in spontaneously hypertensive rats (SHR) measured by percentage fall in arterial pressure (AP) at 25 mg/kg administered perorally at 5 h; assay type: functional, Artery; details: route oral; in short: as §4
Homo sapiens = species on record: Homo sapiens; assay: In vitro inhibition of platelet aggregation induced by adrenaline at 10e-5 M; assay type: functional
In short: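 Human venous blood anticoagulated with 3.8% sodium citrate (1:9). PRP from centrifugation at 800 rpm for 10 min at room temperature. Count adjusted with PPP to […]. Compound in saline with 10% ethylene glycol is added to PRP and incubated at 37 °C before the agonist. Agonists: ADP 2×10^-5 M, AA 0.6 mM, PGH2 2.8 μM, adrenaline 0.6 μM. Born absorbance aggregometry; n = 5.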

Rattus norvegicus [24] = assay: Percent fall in systolic blood pressure, directly measured on carotid (iv on the jugular vein) of spontaneously hypertensive rats at 1 mg/kg after 30 minutes; assay type: functional, Artery; in short: as §5

SMILES: COc1ccc2[nH]c3c(NN)nncc3c2c1.Cl
- Inhibition [1]: 25%
- inhibition in vivo at 100 mg/kg (Cavia porcellus [2]): 100%
- inhibition in vivo at 100 mg/kg (Cavia porcellus [3]): 95%
- Decrease in CR (Rattus norvegicus [4]): 24%
- Decrease in AP (Rattus norvegicus [5]): 50%
- Decrease in AP (Rattus norvegicus [6]): 15%
- Inhibition [7]: 50%
- Increase (Rattus norvegicus [8]): 10%
- Decrease in AP (Rattus norvegicus [9]): 58%
- Decrease in blood pressure (Rattus norvegicus [10]): 30%
- Decrease in CR (Rattus norvegicus [11]): 38%
- Decrease in CR (Rattus norvegicus [12]): 9%
- Decrease in CR (Rattus norvegicus [13]): -9%
- Decrease in CR (Rattus norvegicus [14]): -6%
- Decrease in AP (Rattus norvegicus [15]): 9%
- Decrease in AP (Rattus norvegicus [16]): 32%
- Decrease in AP (Rattus norvegicus [17]): 50%
- Decrease in blood pressure (Rattus norvegicus [18]): 30%
- Decrease in AP (Rattus norvegicus [19]): 26%
- Decrease in AP (Rattus norvegicus [20]): 10%
- Decrease in blood pressure (Rattus norvegicus [21]): 40%
- Decrease in CR (Rattus norvegicus [22]): 8%
- Decrease in AP (Rattus norvegicus [23]): 34%
- inhibition at 10 µM (Homo sapiens): 100%
- Decrease in blood pressure (Rattus norvegicus [24]): 40%
